Assay results from ChEMBL document CHEMBL1155483, “Anthranilic acid replacements in a niacin receptor agonist” (Bioorg Med Chem Lett, 2010).
Blank lines part the entries; values can stand above or below the compound they belong to.

How the values were obtained:
[1] = biological target: Hydroxycarboxylic acid receptor 2 (Homo sapiens) (UniProt Q8TDS4); experiment: Displacement of [3H]niacin from human niacin receptor expressed in CHO-KI cells in presence of human serum; format: cell-based
Outline: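 Membranes from CHO-K1 cells stably expressing the niacin receptor; [3H]niacin displacement titrated with and without added human serum (serum level not stated); the serum shift is given as fold change. Values are means of two independent titrations, with calculated standard errors below 15%.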

[2] = biological target: Hydroxycarboxylic acid receptor 2 (Homo sapiens) (UniProt Q8TDS4); experiment: Displacement of [3H]niacin from human niacin receptor expressed in CHO-KI cells at 25 uM; format: cell-based
[3] = Oral bioavailability in mouse plasma; format: ADME, organism-based
[4] = Half life in mouse plasma; format: ADME, organism-based
[5] = Cmax in mouse plasma; format: ADME, organism-based
[6] = Clearance in mouse plasma; format: ADME, organism-based
[7] = Volume of distribution at steady state in mouse plasma; format: ADME, organism-based; details: read-out: Vdss
[8] = Half life in rat plasma; format: ADME, organism-based
[9] = Oral bioavailability in rat plasma; format: ADME, organism-based
[10] = Volume of distribution at steady state in rat plasma; format: ADME, organism-based; details: read-out: Vdss
[11] = Clearance in rat plasma; format: ADME, organism-based
[12] = Cmax in rat plasma; format: ADME, organism-based

Sequence of Hydroxycarboxylic acid receptor 2 (Homo sapiens) (Q8TDS4 whole entry): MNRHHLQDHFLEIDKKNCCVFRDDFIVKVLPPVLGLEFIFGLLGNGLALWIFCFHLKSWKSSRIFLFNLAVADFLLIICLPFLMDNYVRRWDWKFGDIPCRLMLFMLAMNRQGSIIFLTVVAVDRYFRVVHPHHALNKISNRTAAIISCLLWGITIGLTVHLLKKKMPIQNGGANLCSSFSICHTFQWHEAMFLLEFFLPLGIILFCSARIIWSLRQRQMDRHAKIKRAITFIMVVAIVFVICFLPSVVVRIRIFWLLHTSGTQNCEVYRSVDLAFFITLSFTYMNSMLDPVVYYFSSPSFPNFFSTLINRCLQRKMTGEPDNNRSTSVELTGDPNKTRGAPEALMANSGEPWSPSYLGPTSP

fold change (FC) [1]: > 400
Compound: CCCC1CCC(NC(=O)CCc2ccc3cc(O)ccc3c2)=C(C(=O)O)C1 (stereo not drawn)

inhibition [2]: 7%
Compound: N#CC1CCC(NC(=O)CCc2ccc3cc(O)ccc3c2)=C(C(=O)O)C1 (stereo not drawn)

bioavailability [3]: 2%
half-life [4]: 3.9 h
Cmax [5]: 0.3 µM
clearance [6]: 5.6 mL/min/kg
Vd [7]: 0.76 L/kg
Compound: C[C@H]1CC(NC(=O)CCc2nc(-c3ccc(O)cn3)no2)=C(C(=O)O)C[C@H]1c1cccc(F)c1

bioavailability [3]: 87%
half-life [4]: 14 h
Cmax [5]: 16 µM
clearance [6]: 0.5 mL/min/kg
fold change (FC) [1]: > 400
Vd [7]: 1.4 L/kg
Compound: NC(Cc1nc(-c2ccc(F)cn2)no1)C(=O)NC1=C(C(=O)O)CCCC1 (stereo not drawn)

bioavailability [3]: 12%
half-life [4]: 1.8 h
Cmax [5]: 1.2 µM
clearance [6]: 5.4 mL/min/kg
Vd [7]: 0.42 L/kg
Compound: O=C(CCc1ccc(-c2ccc(O)cc2)cc1)NC1=C(C(=O)O)CC(c2cccnc2F)CC1 (stereo not drawn)

fold change (FC) [1]: > 400
Compound: O=C(CCc1ccc2cc(O)ccc2c1)NC1=C(C(=O)O)CC(c2ccccc2F)CC1 (stereo not drawn)

fold change (FC) [1]: > 400
Compound: Cn1cc(C2CCC(NC(=O)CCc3ccc4cc(O)ccc4c3)=C(C(=O)O)C2)cn1 (stereo not drawn)

bioavailability [3]: 13%
half-life [4]: 1.3 h
Cmax [5]: 3.9 µM
clearance [6]: 2 mL/min/kg
Vd [7]: 0.21 L/kg
Compound: O=C(CCc1nc(-c2ccc(O)cn2)no1)NC1=C(C(=O)O)CCCC1

half-life [8]: 4.8 h
bioavailability [9]: 44%
Vd [10]: 2.4 L/kg
fold change (FC) [1]: 30
clearance [11]: 2.3 mL/min/kg
Cmax [12]: 3.8 µM
Compound: NC(Cc1nc(-c2ccc(F)cn2)no1)C(=O)NC1=C(C(=O)O)CC(c2cc(F)cc(F)c2)CC1 (stereo not drawn)

bioavailability [3]: 35%
half-life [4]: 2.4 h
Cmax [5]: 4 µM
clearance [6]: 8.7 mL/min/kg
Vd [7]: 0.78 L/kg
Compound: O=C(CCc1ccc(-c2ccc(O)cc2)cc1)Nc1ccccc1C(=O)O

fold change (FC) [1]: > 400
Compound: O=C(CCc1ccc2cc(O)ccc2c1)NC1=C(C(=O)O)CC(c2cc(F)cc(F)c2)CC1 (stereo not drawn)

fold change (FC) [1]: 200
Compound: Cn1nccc1C1CCC(NC(=O)CCc2ccc3cc(O)ccc3c2)=C(C(=O)O)C1 (stereo not drawn)

fold change (FC) [1]: 90
Compound: O=C(CCc1ccc2cc(O)ccc2c1)NC1=C(C(=O)O)CC(c2ccc(F)nc2)CC1 (stereo not drawn)

fold change (FC) [1]: 30
Compound: O=C(CCc1nc(-c2ccc(F)cn2)no1)NC1=C(C(=O)O)CC(c2cc(F)cc(F)c2)CC1 (stereo not drawn)

fold change (FC) [1]: > 400
Compound: O=C(CCc1ccc2cc(O)ccc2c1)NC1=C(C(=O)O)CC(c2cccc(F)c2)CC1 (stereo not drawn)

fold change (FC) [1]: 100
Compound: O=C(CCc1ccc2cc(O)ccc2c1)NC1=C(C(=O)O)CC(c2cccnc2F)CC1 (stereo not drawn)

fold change (FC) [1]: > 400
Compound: O=C(CCc1nc(-c2ccc(F)cn2)no1)NC1=C(C(=O)O)CCCC1
